Data set [1] has as its system αxβ3γ2 (x = 1–6) GABAA receptors. It is filed as cell-based, rat.
Data set [2] is described as follows: Solubility limit in the assay buffer. The following applies: aqueous buffer. In kind it is physicochemical.
In data set [3] the target is α6β3γ2 GABAA receptors (Rattus norvegicus, UniProt P30191+P63079). In kind it is cell-based. The following applies: for modulation of GABA EC3–5 currents in screening of compounds 5–9, in words: 10 μM compound, comparable to compound 3. Put shortly:
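Oocytes (X. laevis, stage 5–6, defolliculated) received 2.5 ng of rat α6:β3:γ2 mRNA at 3:1:5, or γ2‐β3‐α6 triple plus β3‐α6 double concatemer cRNA at 1:1. Incubated ≥36 h at 18°C. TEVC at −60 mV, room temperature. Per-oocyte GABA EC3–5 co-applied with test compound(s) at various concentrations, 0.1% DMSO final. Hill fit for EC50. ≥3 oocytes from two batches.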

In data set [4] the target is α5β3γ2 GABAA receptors (Rattus norvegicus, UniProt P19969+P63079). It is filed as cell-based. An outline of the steps: (§1)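 Rat α and β3/γ2 subunit mRNA (2.5 ng total) injected into defolliculated stage 5–6 X. laevis oocytes. Ratio α:β3:γ2 was 1:1:5 for α1, α2, α3 and α5, and 3:1:5 for α4. Oocytes held ≥36 h at 18°C in NDE. TEVC was run at −60 mV at room temperature under 6 mL·min−1 NDE perfusion. Per-oocyte GABA EC3–5 co-applied with test compound in 0.1% DMSO final. ≥3 oocytes from two batches.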
Sequence of α5β3γ2 GABAA receptors (P19969 32-464 limits assumed): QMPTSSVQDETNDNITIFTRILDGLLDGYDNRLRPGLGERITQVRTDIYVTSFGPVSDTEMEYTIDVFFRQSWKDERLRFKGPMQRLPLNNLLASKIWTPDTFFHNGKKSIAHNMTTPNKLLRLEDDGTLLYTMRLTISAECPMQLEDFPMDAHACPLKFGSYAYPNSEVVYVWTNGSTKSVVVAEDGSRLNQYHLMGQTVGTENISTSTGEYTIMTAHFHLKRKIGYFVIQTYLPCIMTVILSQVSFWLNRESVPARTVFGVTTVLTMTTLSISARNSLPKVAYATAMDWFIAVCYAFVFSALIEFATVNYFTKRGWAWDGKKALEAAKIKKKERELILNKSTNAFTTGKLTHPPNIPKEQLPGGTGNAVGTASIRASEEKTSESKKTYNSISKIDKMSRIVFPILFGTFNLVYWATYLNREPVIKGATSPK
Sequence of α5β3γ2 GABAA receptors (P63079 26-473): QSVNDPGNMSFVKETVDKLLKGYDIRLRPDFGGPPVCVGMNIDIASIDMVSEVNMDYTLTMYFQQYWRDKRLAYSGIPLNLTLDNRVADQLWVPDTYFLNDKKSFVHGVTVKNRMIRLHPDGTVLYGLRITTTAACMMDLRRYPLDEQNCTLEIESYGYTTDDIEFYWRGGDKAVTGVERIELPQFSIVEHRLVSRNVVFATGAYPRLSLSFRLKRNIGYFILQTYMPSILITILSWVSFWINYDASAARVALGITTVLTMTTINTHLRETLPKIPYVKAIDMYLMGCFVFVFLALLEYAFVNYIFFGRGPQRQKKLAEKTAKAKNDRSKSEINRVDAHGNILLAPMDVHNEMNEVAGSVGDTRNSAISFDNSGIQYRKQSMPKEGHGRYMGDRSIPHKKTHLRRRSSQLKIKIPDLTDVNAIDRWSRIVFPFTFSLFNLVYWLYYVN
Sequence of α5β3γ2 GABAA receptors (P18508 39-466 partner): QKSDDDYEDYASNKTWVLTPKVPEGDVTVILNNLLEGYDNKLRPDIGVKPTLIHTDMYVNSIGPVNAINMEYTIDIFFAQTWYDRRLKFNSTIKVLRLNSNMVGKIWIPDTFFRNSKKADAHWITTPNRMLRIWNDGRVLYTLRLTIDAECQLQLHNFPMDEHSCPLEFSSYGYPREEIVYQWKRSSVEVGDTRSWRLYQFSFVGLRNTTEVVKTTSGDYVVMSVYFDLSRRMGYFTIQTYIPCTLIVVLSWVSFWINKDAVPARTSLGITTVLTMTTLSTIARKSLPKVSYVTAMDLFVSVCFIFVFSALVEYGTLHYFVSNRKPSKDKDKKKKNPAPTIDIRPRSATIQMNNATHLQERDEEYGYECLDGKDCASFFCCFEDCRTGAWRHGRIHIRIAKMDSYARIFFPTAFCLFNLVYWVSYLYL

Data set [5] has as its system αxβ3γ2 (x = 1–5) GABAA receptors. The settings on record: non‐α6, αxβ3γ2 receptors; 10 μM; ref Varagic et al., 2013a; cited from earlier work.
For data set [6], the system named is benzodiazepine (BZD) receptor. The following applies: ref Czernik et al., 1982; cited from earlier work.
Data set [7] addresses α1β3γ2 GABAA receptors (Rattus norvegicus, UniProt P62813+P63079). It is filed as cell-based. The settings on record: for % modulation of GABA EC3–5 currents: 10 μM compound, control (GABA) = EC3–5. An outline of the steps:
as §1

For data set [8], the system named is αxβ3γ2 (x = 1–5) GABAA receptors. In kind it is cell-based, rat. An outline of the steps: as §1
Data set [9] concerns the target α1β3 receptors (Rattus norvegicus, UniProt P62813+P63079). Nature of the data set: Two-electrode voltage clamp, α1β3 versus α1β3γ2 receptors. The settings on record: independence from γ2 subunit. It is filed as cell-based. Put shortly: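 Two-electrode voltage clamp of rat subunit mRNA-injected X. laevis oocytes, ≥36 h at 18°C in NDE (pH 7.5) before recording. Held at −60 mV at room temperature under continuous NDE flow. GABA titrated per oocyte to EC3–5 and co-applied with test compound, 0.1% DMSO final.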

The target in data set [10] is α6+/γ2− BZ site (Rattus norvegicus, UniProt P18508+P30191). The experiment in a line: Saturation binding of [3H]Ro15-4513 to rat cerebellar membranes. The following applies: presence of diazepam, rat cerebellum, n=3.
Sequence of α6+/γ2− BZ site (P30191 20-453): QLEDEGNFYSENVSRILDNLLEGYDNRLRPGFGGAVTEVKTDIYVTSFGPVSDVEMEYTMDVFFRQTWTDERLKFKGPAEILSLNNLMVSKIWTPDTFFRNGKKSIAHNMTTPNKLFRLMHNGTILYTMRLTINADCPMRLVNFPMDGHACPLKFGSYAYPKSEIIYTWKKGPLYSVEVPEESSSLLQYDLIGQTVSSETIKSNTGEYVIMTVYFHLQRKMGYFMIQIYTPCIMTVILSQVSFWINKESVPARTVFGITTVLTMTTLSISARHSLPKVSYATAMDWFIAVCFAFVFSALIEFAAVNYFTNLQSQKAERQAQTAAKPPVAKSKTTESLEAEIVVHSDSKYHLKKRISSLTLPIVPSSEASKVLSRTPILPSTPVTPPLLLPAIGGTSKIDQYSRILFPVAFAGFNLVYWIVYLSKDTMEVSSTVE
Sequence of α6+/γ2− BZ site (P18508 39-466): as the sequence (P18508 39-466 partner) above
Setting [11] is: α6β3γ2, 1 μM compound, control (GABA) = EC3–5.

Values after ≈ are worked out from the molar mass of the structure shown. Like-named read-outs stand apart in the source and are kept apart here.

Data on eight molecules can be found in article PMC5773961 (British Journal of Pharmacology, 2017).

One may read the solubility as the concentration that dissolves in the medium under given conditions. Low readings indicate little dissolved substance, high ones much dissolved substance. By EC50 is commonly meant the concentration that produces a half-maximal response. The low end stands for a more potent agent, the high end for a less potent agent. By Kd is commonly meant the free concentration of one partner at which half of the binding sites on the other are occupied at equilibrium, for simple one-to-one binding.

Sequence of α1β3γ2 GABAA receptors (P62813 28-455): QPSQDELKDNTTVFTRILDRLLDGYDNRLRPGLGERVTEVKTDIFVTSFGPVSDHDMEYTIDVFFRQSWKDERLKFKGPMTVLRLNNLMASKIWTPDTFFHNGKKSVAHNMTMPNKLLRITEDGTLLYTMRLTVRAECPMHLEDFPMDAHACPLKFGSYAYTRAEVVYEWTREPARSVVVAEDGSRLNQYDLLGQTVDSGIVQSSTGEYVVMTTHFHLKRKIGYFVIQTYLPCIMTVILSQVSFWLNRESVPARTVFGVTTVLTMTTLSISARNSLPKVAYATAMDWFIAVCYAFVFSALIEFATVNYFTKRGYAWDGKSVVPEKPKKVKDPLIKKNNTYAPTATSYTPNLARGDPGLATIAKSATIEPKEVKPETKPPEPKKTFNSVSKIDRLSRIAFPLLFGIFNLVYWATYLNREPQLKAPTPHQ
Sequence of α1β3γ2 GABAA receptors (P63079 26-473): as the sequence (P63079 26-473) above
Sequence of α1β3γ2 GABAA receptors (P18508 39-466 partner): as the sequence (P18508 39-466 partner) above
Sequence of α6β3γ2 GABAA receptors (P30191 20-453): as the sequence (P30191 20-453) above
Sequence of α6β3γ2 GABAA receptors (P63079 26-473): as the sequence (P63079 26-473) above
Sequence of α6β3γ2 GABAA receptors (P18508 39-466 partner): as the sequence (P18508 39-466 partner) above
Sequence of α1β3 receptors (P62813 28-455): as the sequence (P62813 28-455) above
Sequence of α1β3 receptors (P63079 26-473): as the sequence (P63079 26-473) above

On to `COc1ccccc1-n1nc2c3cc(Cl)ccc3[nH]cc-2c1=O` [Compound 4, 8‐chloro‐2‐(2‐methoxyphenyl)‐2H,3H,5H‐pyrazolo[4,3‐c]quinolin‐3‐one], for which the “positive allosteric modulation (PAM) activity” value in [1] was “abolished any positive allosteric modulation (PAM) activity”. This molecule also registered a solubility in data set [2] of 30 µM (≈ 9.77 µg/mL). Further, the “effect on modulation elicited by compound 3 (3 μM)” value in [3] (α6β3γ2, co-application up to 30 μM) is reported as “unable to abolish the modulatory effect”. Also, in data set [4], the modulatory activity result is on record as “weak negative modulatory activity”.

As to `COc1ccc(-n2nc3c4ccc(OC)cc4[nH]cc-3c2=O)cc1` [PZ‐II‐029], the “residual modulatory activity, % of control GABA currents” value in [5] was “roughly 200%”.

Turning to `O=C1C2C=Nc3ccccc3C2=NN1c1ccccc1` (stereo not shown) [CGS8216], in [6], the “concentrations displacing [3H]‐flunitrazepam and [3H]‐diazepam binding” value is on record as “subnanomolar”.

Consider `COc1cccc(-n2nc3c4cc(Cl)ccc4[nH]cc-3c2=O)c1` [Compound 3, 8‐chloro‐2‐(3‐methoxyphenyl)‐2H,3H,5H‐pyrazolo[4,3‐c]quinolin‐3‐one], for which the type of modulation entry in [7] is “null (silent) modulator”. In addition, the “effect on positive GABA current modulation by compound 2 (1 μM)” value in [7] (co-application of 10 and 30 μM) is listed as “reduced the modulatory effect of compound 2”. Further, the modulatory activity entry in [8] is “completely abolished”. Besides, in data set [3], it took 3100 nM to reach a half-maximal effect (EC50). Also, the “% modulation of GABA EC3–5 currents” value in data set [3] (α6β3γ2, 10 μM compound concentration, control GABA EC3–5 = 100%) was “around 300%”.

As to `O=C(O)c1cccc(-n2nc3c4cc(Cl)ccc4[nH]cc-3c2=O)c1` [Compound 9, 3‐(8‐chloro‐3‐oxo‐2H,3H,5H‐pyrazolo[4,3‐c]quinolin‐2‐yl)benzoic acid], in data set [7], the type of modulation entry was “negative allosteric modulation” and the “% modulation of GABA EC3–5 currents” value is on record as 17.9 ± 7.4%. Also, the “modulatory effects in α1β3γ2 and α1β3” value in data set [9] was “overlapping”. For the same molecule, the “% modulation of GABA EC3–5 currents” value in [3] (setting [11]) is on record as “more than 150%”. Moreover, in [3] (α6β3γ2), the “modulation of GABA EC3–5 currents in screening of compounds 5–9, in words” value (from here on “modulation of GABA EC3–5 currents … in words”) is “strongest modulation”.

As to `Nc1cccc(-n2nc3c4cc(Cl)ccc4[nH]cc-3c2=O)c1` [Compound 8, 2‐(3‐aminophenyl)‐8‐chloro‐2H,3H,5H‐pyrazolo[4,3‐c]quinolin‐3‐one], in data set [3] (α6β3γ2), the “modulation of GABA EC3–5 currents … in words” value is reported as “strongest modulation”.

`CCOC(=O)c1ncn2c1CN(C)C(=O)c1cc(N=[N+]=[N-])ccc1-2` [[3H]Ro15-4513]: the Kd in data set [10] was 1.4 ± 0.1 nM.

With `Cc1cccc(-n2nc3c4cc(Cl)ccc4[nH]cc-3c2=O)c1` [Compound 5, 8‐chloro‐2‐(3‐methylphenyl)‐2H,3H,5H‐pyrazolo‐[4,3‐c]quinolin‐3‐one], the “% modulation of GABA EC3–5 currents” value in data set [7] is given as 210.7 ± 17%; in data set [3] (setting [11]), “more than 150%”. The “modulatory effects in α1β3γ2 and α1β3” value in [9] is on record as “overlapping”. Moreover, the “modulation of GABA EC3–5 currents … in words” value in data set [3] (α6β3γ2) is listed as “strongest modulation”.
